Tests used:
[1] = Partition coefficient, log P of the compound; format: physicochemical; conditions: octanol/water
[2] = Drug uptake in ABCG2-expressing mouse RIF cells assessed as increase in mitochondrial localization at 3 uM for 24 hrs in presence of 10% FCS by fluorescence microscopy; format: ADME, cell-based; conditions: 2 µM, in the assay text read “2 uM” for “3 uM”
In short: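 RIF cells grown on poly-L-lysine-coated coverslips, co-incubated with PS and organelle trackers in 10% FCS medium for 3–4 h or 24 h, PBS-washed, imaged at 40× by inverted fluorescence microscopy. Trackers: MitoTracker Green 1 μM 1 h (mitochondria); LysoTracker Green 0.5 μM 0.5 h or 0.1 μm Fluospheres overnight (lysosomes); Bodipy C5 ceramide–albumin 5 μM (Golgi).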

RIF = experiment: Photosensitizing activity in ABCG2-expressing mouse RIF cells assessed as induction STAT3 covalent cross linking pretreated for 4 hrs followed by irradiation exposure to 665 nm light at 3 J/cm2 by Western blotting; format: functional, cell-based
In short: (§1)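 Cells incubated 4 h with PS at indicated concentrations in 10% FCS medium, exposed to 665 nm light at 3 J/cm², extracted immediately. STAT-3 cross-linked product detected by Western blot, relative level by densitometry.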

Colon 26 [3] = experiment: Photosensitizing activity in ABCG2-deficient mouse Colon 26 cells assessed as induction STAT3 covalent cross linking pretreated for 4 hrs followed by irradiation exposure to 665 nm light at 3 J/cm2 by Western blotting; format: functional, cell-based; in short: as §1
[4] = Photocytotoxicity against ABCG2-expressing mouse RIF cells xenografted in C3H mouse assessed as tumor control at 0.47 umol/kg, iv followed by exposure to irradiation at 48 J/cm2 relative to control; format: functional
In short: (§2)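 Mice bearing shoulder tumours (C3H/RIF, BALB/c/Colon26) injected intravenously at 0.47 μmol/kg. Tumours irradiated with 665 nm laser 24 h later at 135 J/cm², 75 mW/cm² or 48 J/cm², 7 mW/cm². Tumour volume by calipers, V=(L×W²)×0.5. Groups of 5–10 mice; curves compared by Cox–Mantel test.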

Colon 26 [5] = experiment: Photocytotoxicity against ABCG2-deficient mouse Colon 26 cells xenografted in BALB/c mouse assessed as tumor control at 0.47 umol/kg, iv followed by exposure to irradiation at 48 J/cm2 relative to control; format: functional; in short: as §2
[6] = Photocytotoxicity against ABCG2-expressing mouse RIF cells xenografted in C3H mouse assessed as tumor control at 0.47 umol/kg, iv followed by exposure to irradiation at 135 J/cm2 relative to control; format: functional; in short: as §2
Mus musculus = experiment: Skin toxicity in ABCG2-expressing mouse RIF cells xenografted in irradiation exposed C3H mouse assessed as foot response after 24 to 96 hrs; format: organism-based; conditions: in vivo

logP [1]: 6 | Drug uptake [2]: Active
SMILES: CCCCCCOC(C)c1c(C)c2cc3nc(c4c5[nH]c(cc6nc(cc1[nH]2)C(C)=C6CC)c(C)c5C(=O)C4)[C@@H](CCC(=O)O)[C@@H]3C (stereo partly drawn) [HPPH]
Activity (RIF): Dose-dependent effect | Activity (Colon 26 [3]): Dose-dependent effect | Activity [4]: 40% | Activity (Colon 26 [5]): 30% | Activity [6]: 50% | Activity (Mus musculus): Toxic
